Shown are actives, neighbours in structure and some others; about 3.7% of the full set was active somewhere.
MC4R antag cAMP = MC4R antagonists of cAMP signaling, primary screen, cell-based, TR-FRET, antagonist arm of biased-ligand search | Melanocortin receptor 4 (Homo sapiens), P32245 | MC4R-expressing cells, MTII-stimulated cAMP, LANCE TR-FRET | inhibition, % at 6.5 µM | actives 0.48% (n = 360,000) | AID 540295, 2011;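 active = inhibition above its plate's cutoff, the mean of tested wells on that plate plus 3 SD, cut at about 29% in these data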
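Assay system: human MC4R-expressing U2OS cells; reagent: Melanotan II stimulation of cells; dosing: 6.5 µM single dose; timing: compound 30 min, challenge 1 h, detection 1 h; signal: TR-FRET cAMP assay; replicates: one well per compound, no replicates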
Myeloid diff MLP = induction of myeloid progenitor differentiation, primary screen, cell-based, flow cytometry, MLPCN library; calls only at 10 µM; ER-HoxA9 myeloid progenitors, lysozyme-GFP differentiation; actives 1% (n = 360,000); AID 624256, 2012;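 active = normalized GFP-positive differentiation at or above the plate's own cutoff, the solvent-only control mean plus 3 SD; inconclusive = no clear call, values can overlap the other calls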;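 also: cells exposed to compound for four days before flow analysis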
EBI2 antag = EBI2 receptor antagonists, beta-arrestin recruitment, primary screen, cell-based, luminescence, 7a,25-OHC stimulation, uHTS. inhibition, % at 5 µM. G-protein coupled receptor 183 (Homo sapiens), P32249. 7a,25-OHC stimulated. AID 651636, 2012. actives 0.81% (n = 360,000); in the data active = inhibition above about 38%;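 also: enzyme fragment complementation signal reports receptor beta-arrestin coupling in cells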
Granule exo inh = LAMP-1 surface exposure blockers, TALL-104 cells – cell-based, flow cytometry, MLPCN library, primary screen | TALL-104 LAMP-1 surface exposure; cells stimulated with thapsigargin and PMA | inhibition, % at 10 µM | actives 0.66% (n = 360,000) | AID 651702, 2012;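 active = inhibition above about 55%, limit read from the data; inconclusive = no clear call, values can overlap the other calls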
MC4R barr agon = MC4R agonists recruiting beta-arrestin, primary screen, cell-based, luminescence, agonist arm of biased-ligand search; Melanocortin receptor 4 (Homo sapiens), P32245; activation, % at 8.9 µM; actives 0.98% (n = 360,000); U2OS MC4R beta-arrestin complementation; percent of melanotan II response, DMSO zero;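 active = activation above a per-plate cutoff, the mean activation of sample wells on that plate plus 3 SD, cut at about 8% in these data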
MC4R barr conf = MC4R beta-arrestin agonists, retest, confirmation, cell-based, luminescence, U2OS | AID 602192, 2012 | U2OS MC4R beta-arrestin recruitment; scaled DMSO 0%, Melanotan II 100% | actives 31% (n = 2,400) | shares compounds with MC4R barr agon | activation, % at 8.9 µM;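 active = mean activation across replicates above the hit cutoff set in the earlier primary screen, cut at about 8% in these data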
MOR-DOR barr ag = agonists of MOR-DOR heterodimerization, counter-screen for MC4R biased agonist project, cell-based, luminescence; U2OS PathHunter beta-arrestin, beta-gal luminescence; percent of deltorphin B response, DMSO zero; shares compounds with MC4R barr agon; actives 5.8% (n = 2,400); activation, % at 9.2 µM; AID 602194, 2012;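 active = mean activation across replicates exceeds the hit threshold derived in the earlier primary screen, cut at about 18% in these data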
Target sequence (P35372 whole entry, looked up): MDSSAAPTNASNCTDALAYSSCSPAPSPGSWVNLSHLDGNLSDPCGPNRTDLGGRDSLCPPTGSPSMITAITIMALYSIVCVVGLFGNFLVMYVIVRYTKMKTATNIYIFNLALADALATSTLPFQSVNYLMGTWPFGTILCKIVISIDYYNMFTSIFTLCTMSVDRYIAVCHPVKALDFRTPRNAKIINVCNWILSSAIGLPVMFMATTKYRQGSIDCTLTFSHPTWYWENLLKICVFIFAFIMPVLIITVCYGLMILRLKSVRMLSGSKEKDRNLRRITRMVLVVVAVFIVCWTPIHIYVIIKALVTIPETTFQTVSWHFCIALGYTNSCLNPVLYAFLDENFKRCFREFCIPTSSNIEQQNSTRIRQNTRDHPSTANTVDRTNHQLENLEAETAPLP
Target sequence (P41143 whole entry, looked up): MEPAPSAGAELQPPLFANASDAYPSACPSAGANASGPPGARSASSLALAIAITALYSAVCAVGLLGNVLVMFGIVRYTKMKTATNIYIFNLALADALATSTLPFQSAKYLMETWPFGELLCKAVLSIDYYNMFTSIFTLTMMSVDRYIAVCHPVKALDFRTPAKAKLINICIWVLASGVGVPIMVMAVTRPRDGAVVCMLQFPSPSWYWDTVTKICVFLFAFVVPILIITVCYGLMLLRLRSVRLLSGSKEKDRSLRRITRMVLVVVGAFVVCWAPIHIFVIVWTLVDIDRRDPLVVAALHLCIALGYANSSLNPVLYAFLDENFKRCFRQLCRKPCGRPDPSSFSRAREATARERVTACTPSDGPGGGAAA
Large screens that a line does not name were inactive (follow-up assays come after a bar, where shown).

CC(=O)Nc1ccc(OCc2cn(CC(=O)c3ccc(O)cc3)nn2)cc1	none
C=CCn1c(=NC(=O)c2cc(Cl)sc2Cl)sc2cc(S(N)(=O)=O)ccc21	MC4R barr agon 13.8 | MC4R barr conf inactive | MOR-DOR barr ag inactive
O=C1NC(=O)C2(N1)C(=O)c1cccc3cccc2c13 (centres undefined)	none
COc1ccc(C(=O)OC(C)C(=O)NC(C)CCc2ccccc2)cc1[N+](=O)[O-] (centres undefined)	none
Cc1ccc(-c2noc(CSc3nnc(Cc4ccccc4)n3-c3ccc(Cl)cc3)n2)cc1	none
CCOC(=O)c1cc(C(=O)NC(C)c2ccccc2)c(=O)[nH]c1C (centres undefined)	none
Cc1cc(OCc2cc(C(=O)NC3CCC3)no2)cc(C)c1Cl	MC4R barr agon 11 | MC4R barr conf inactive | MOR-DOR barr ag inactive
COc1cc(NC(=S)NC(=O)c2ccco2)ccc1NC(=O)C(C)C	none
O=C(Nc1ccc(N2CCCC2)c(Cl)c1)c1ccc([N+](=O)[O-])cc1	MC4R barr agon 21 | MC4R barr conf inactive | MOR-DOR barr ag inactive
CC1=CC2=NC(=O)/C(=C\c3cccn3CCOc3cc(C)ccc3C)C(=N)N2O1	MC4R barr agon 14 | MC4R barr conf inactive | MOR-DOR barr ag inactive
NC(=O)c1c(NC(=O)c2ccccc2)sc2c1CCN(Cc1ccccc1)C2	MC4R barr agon 12 | MC4R barr conf inactive | MOR-DOR barr ag inactive
CC1(C)CC[C@]2(CO)CC[C@]3(C)C(=CCC4[C@@]5(C)CC[C@H](O)[C@@](C)(CO)C5CC[C@]43C)[C@@H]2C1 (some centres undefined)	MC4R barr agon 11 | MC4R barr conf 15 | MOR-DOR barr ag inactive
Cc1sc2nc(CSc3cccc(C(F)(F)F)c3)[nH]c(=O)c2c1C	MC4R barr agon 16.1 | MC4R barr conf inactive | MOR-DOR barr ag inactive
Cc1cccc(NC(=O)CN2C(=O)N/C(=C/c3cc(C)n(C(C)C)c3C)C2=O)c1	none
CC1CCCN(C(=O)COC(=O)C2CCN(S(=O)(=O)c3ccc(Cl)c(C(F)(F)F)c3)CC2)C1 (centres undefined)	MC4R barr agon 56 | MC4R barr conf inactive | MOR-DOR barr ag inactive
CCOc1ccc2nc3cc(NCc4ccc(OC)cc4)ccc3c(N)c2c1	Myeloid diff MLP active, MC4R barr agon 13 | MC4R barr conf 15 | MOR-DOR barr ag inactive
O=c1ccc(-c2ccc(S(=O)(=O)NCC3CCN(Cc4ccccc4F)CC3)s2)n[nH]1	none
c1cc2ccc3ccc(-n4cnnn4)c4ccc(c1)c2c34	MC4R barr agon 31 | MC4R barr conf inactive | MOR-DOR barr ag inactive
CCCCN(C=O)c1c(CC)nc2c(OCc3ccc(Cl)cc3)cccn12	none
O=C(NC(Cc1c[nH]c2ccccc12)C(=O)O)c1ccc(F)cc1 (centres undefined)	none
Cc1cc(-n2c(C)cc(C(=O)CSc3nncn3C(C)C)c2C)no1	none
Cc1ccc(C)c(C(=O)COC(=O)c2cc([N+](=O)[O-])ccc2NCCO)c1	none
Cc1ccc(-c2nsc(SCC(=O)NCc3ccc4c(c3)OCO4)n2)cc1	none
O=C(Nc1ccc(-c2nnc(-c3ccco3)o2)cc1)C(c1ccccc1)c1ccccc1	MC4R barr agon 23 | MC4R barr conf inactive | MOR-DOR barr ag inactive
COc1ccccc1NC(=S)NC(=O)c1ccc(-c2ccc(Cl)cc2)o1	MC4R barr agon 20 | MC4R barr conf inactive | MOR-DOR barr ag inactive
CCCCN(C)CC(O)Cn1cc(/C=C/C(=O)c2cccs2)c2ccccc21 (centres undefined)	none
CC1CCN(S(=O)(=O)c2ccc(C(=O)OCc3ccc4c(c3)OCO4)cc2)CC1	MC4R barr agon 12 | MC4R barr conf inactive | MOR-DOR barr ag inactive
COc1ccc([C@H]2CC(=O)C=C(c3cccc(Cl)c3)C2)cc1	none
O=C(Nc1ccc(Oc2ccccc2)cc1)C1CCCN(c2ncccn2)C1 (centres undefined)	MC4R barr agon 9.9 | MC4R barr conf inactive | MOR-DOR barr ag inactive
COc1cc(CN(C)Cc2cc(=O)oc3cc(C)c(Cl)cc23)ccc1OC(F)F	none
COc1cccc(-c2sc3ccccc3c2-c2ccc(OCCN3CCCC3)cc2)c1	MC4R barr agon 10.5 | MC4R barr conf 46.2 | MOR-DOR barr ag inactive
CN(Cc1ccccc1)C(=O)COC(=O)COc1ccc(Cl)cc1	none
Cn1c(SCc2ccccn2)nnc1-c1ccccc1	none
Cn1c(=O)c(C(=O)NNC(=O)c2cccc(Cl)c2)c(O)c2ccccc21	MC4R barr agon 9.8 | MC4R barr conf inactive | MOR-DOR barr ag inactive
O=C(Cn1nc(C(=O)O)c2ccccc2c1=O)Nc1cc(S(=O)(=O)N2CCCCC2)ccc1Cl	none
O=C(CN1CCOCC1)Nc1ncc(Cc2ccccc2Cl)s1	none
Cc1cccc(C)c1OCc1cc(C(=O)NCC2CCCCC2)no1	MC4R barr agon 11 | MC4R barr conf inactive | MOR-DOR barr ag inactive
CCCCNC(=O)C(NC(=O)c1cnc(C)cn1)C(=O)c1ccccc1 (centres undefined)	none (no result: MC4R antag cAMP, MC4R barr agon)
Cc1sc2nc(SCC(=O)Nc3ccccc3F)[nH]c(=O)c2c1C	MC4R barr agon 12 (no result: Myeloid diff MLP) | MC4R barr conf inactive | MOR-DOR barr ag inactive
Cc1ccc(C(=O)NCC(=O)OCC(=O)Nc2cc(S(=O)(=O)N3CCOCC3)ccc2C)cc1	none
CC(C)Sc1nnc(SCC(=O)NCCCN2CCCC2=O)s1	none
Clc1cccc(-c2nc3nc4ccccc4nc3n2Cc2ccccc2)c1	MC4R barr agon 24 | MC4R barr conf inactive | MOR-DOR barr ag inactive
Cc1ccc2c(Cl)cc(Cl)c(OCC(=O)NC(=O)NCc3ccco3)c2n1	MC4R barr agon 11 | MC4R barr conf inactive | MOR-DOR barr ag inactive
CC(=O)N(c1ccccc1)C1CCCC1	none
Cc1cc(NC(=O)CSc2nc(-c3ccc(Cl)cc3)cs2)no1	MC4R barr agon 18 | MC4R barr conf inactive | MOR-DOR barr ag inactive
CCNC(=O)c1c(NC(=O)C2COc3ccccc3O2)sc2c1CCCC2 (centres undefined)	none
Cc1cc2oc(C(=O)Nc3nonc3C)c(C)c2cc1C	MC4R barr agon 14 | MC4R barr conf inactive | MOR-DOR barr ag inactive
CC1(C)C[C@H](O)[C@]2(CO)[C@H](O)C[C@]3(C)C(=CCC4[C@@]5(C)CC[C@H](O)C(C)(C)C5CC[C@]43C)[C@@H]2C1 (some centres undefined)	MC4R barr agon 19 | MC4R barr conf 25 | MOR-DOR barr ag 21
COc1ccc(OC)c(NC(=O)c2cc(-c3c(C)cc(C)cc3O)n[nH]2)c1	none
